From PubChem BioAssay AID1136 (Sanford-Burnham Center for Chemical Genomics, 2008)
Among all 200,000 compounds or so, fewer than 10 were called active.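 Rule for the calls: active = activation factor at least 2 at 20 µM; inactive = the rest.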 These entries were drawn from the full list.

What follows are molecules tested against Alkaline phosphatase, tissue-nonspecific isozyme (Homo sapiens) (UniProt P05186) (assay: activation of human TNAP, high DEA acceptor – biochemical, luminescence, uHTS, primary screen (AID 1136)). Conditions: purified TNAP, CDP-star luminescence, 1 M DEA, 30 min; at 20 µM; active compounds read high; 0 = EDTA background, 1 = DMSO-only activity.
Chain of Alkaline phosphatase, tissue-nonspecific isozyme (Homo sapiens) (P05186 whole entry, looked up): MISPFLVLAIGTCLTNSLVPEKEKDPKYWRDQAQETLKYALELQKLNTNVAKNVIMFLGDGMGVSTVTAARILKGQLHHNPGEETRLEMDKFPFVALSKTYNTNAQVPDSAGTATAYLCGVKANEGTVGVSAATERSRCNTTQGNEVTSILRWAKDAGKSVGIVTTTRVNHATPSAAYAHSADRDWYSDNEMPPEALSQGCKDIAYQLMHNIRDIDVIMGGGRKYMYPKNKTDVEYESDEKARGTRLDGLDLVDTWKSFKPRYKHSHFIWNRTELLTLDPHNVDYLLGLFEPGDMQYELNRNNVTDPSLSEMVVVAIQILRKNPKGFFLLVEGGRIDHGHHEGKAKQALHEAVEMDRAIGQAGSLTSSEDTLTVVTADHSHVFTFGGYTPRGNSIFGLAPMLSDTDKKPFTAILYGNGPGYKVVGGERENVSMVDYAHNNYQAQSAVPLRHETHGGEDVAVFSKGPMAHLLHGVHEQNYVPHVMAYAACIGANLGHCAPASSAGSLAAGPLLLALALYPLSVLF
Procedure, shortened: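 Test system – human TNAP · Doses – 20 µM single point · Incubation – 30 min, room temperature · Signal – luminescent substrate turnover signal · Read-out basis – activation factor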

Activation factor, inactive:
COc1cc([N+](=O)[O-])ccc1NC(=O)CN1CCCC1 1
Cc1ccc(-n2cnc3ncnc(-c4ccccc4)c32)cc1 1.1
CC1CCC(C(C)C)C(=O)/C1=C\c1ccc(NC(=O)CCC(=O)O)cc1 (stereo unspecified) 1.1
O=C(O)c1ccc2c3c(cccc13)C(=O)N(OS(=O)(=O)c1ccccc1)C2=O 1
COC(=O)CC1=NN(c2ccccc2)C(=O)C1 1
CN(C)c1ccc(/C=N\S(=O)(=O)c2ccccc2)cc1 1
COc1ccc(C(=O)Nc2ccc(NC(=O)C(C)C)nc2)cc1 1.1
CCCc1c(C)nc2c(Br)cccc2c1Cl 1
O=C(COC(=O)CCCSc1nc2ccccc2[nH]1)Nc1ccc(Oc2ccccc2)cc1 1.1
C=CCC1(CC=C)CCCN1C(=O)CC1C(=O)NCCN1Cc1ccccc1OC (stereo unspecified) 1
Clc1ccc(CN2CCN(/N=C/c3cccnc3)CC2)cc1 1
O=c1cc(CO)oc(C(Nc2cccc([N+](=O)[O-])c2)c2ccccn2)c1O (stereo unspecified) 1
COc1ccc(Sc2nc(-c3ccccc3)ncc2OC)cc1 1
COc1ccc(C(=O)NCC(=O)N/N=C/c2ccc([N+](=O)[O-])s2)cc1OC 0.9
CCN(CC(=O)NC1CCS(=O)(=O)C1)c1nc(-c2cccnc2)nc2ccccc12 (stereo unspecified) 1
NC(=O)COc1ccc(C23CC4CC(CC(C4)C2)C3)cc1 1.1
Cc1nn(C)cc1C(=O)Nc1ccccc1Br 1
Clc1ccc(-n2nnnc2-c2cnc(-c3ccccn3)nc2-c2cccs2)cc1 1
O=C(Cc1c(F)cccc1Cl)Nc1ccc(-n2cnnn2)cc1 1
C=CCOC(=O)C1=C[C@@H](c2ccccc2)C[C@@H](OCc2ccc(CO)cc2)O1 1.1
CCN(CC)c1ccc(C(=O)N/N=C(\C)c2cccc(OC)c2)cc1 1
Cc1cc(C)c(S(=O)(=O)N2CCOCC2)cc1C 1
O=C(NCc1nnc(SCC(=O)N2CCCc3ccccc32)o1)c1ccccc1F 1
CCOc1ccc(C(C)=O)cc1CSc1nnc(-c2ccncc2)n1CCOC 1
Cc1cccc(C)c1OCC(=O)NC(Cc1c[nH]c2ccccc12)C(=O)O (stereo unspecified) 0.9
CC(CC(=O)N1CCN(c2ccccc2)CC1)c1ccccc1 (stereo unspecified) 1
O=C(CN1C2=NCCN2c2ccccc21)c1cccs1 1.1
CCNC(=O)CC1C(=O)N(c2ccc(OC)cc2)C(=S)N1CCc1ccncc1 (stereo unspecified) 1
O=C(O/N=C(/c1ccccc1)c1ccncc1)c1ccccc1[N+](=O)[O-] 1.1
CC(=O)c1cccc(NC(=O)[C@@H](NC(N)=O)C(C)C)c1 1
Cc1ccc(CNC(=O)c2ccccc2CCc2ccccc2)cc1 1.1
Cc1ccc(C2(C(F)(F)F)N=C3Sc4cc(C)cc(C)c4N3C(=O)N2)cc1 (stereo unspecified) 1
CCCCN(CC)CCCNC(=O)c1ccc(CSc2nc3ccncc3[nH]2)cc1 1
N=C1C(c2nc3ccccc3[nH]2)=C(O)CN1NC(=O)c1c[nH]c2ccccc12 1.1
O=C(CC12CC3CC(CC(C3)C1)C2)NCc1ccco1 1
COc1ccc(OC)c(C2C3=C(N=c4s/c(=C\c5cccc(O)c5)c(=O)n42)c2ccccc2CC3)c1 (stereo unspecified) 0.9
Cc1ccccc1CC1(CO)CCCN(Cc2ccc3c(c2)OCCO3)C1 (stereo unspecified) 1.1
Cc1ccc(NC(=O)c2csc3c2CCCC3)cc1 1
Cc1cccc(NC(=O)CN2C(=O)c3ccccc3C2=O)c1C 1
Cc1ccc(S(=O)(=O)CCC(=O)OCc2ccccc2)cc1 1
COc1ccc(/C(C)=N/NC(=O)CCC(=O)Nc2ccc(Cl)cc2Cl)c(OC)c1 0.9
COc1ccc(NC(=O)c2sc(N)nc2-c2ccccc2)cc1 1
CCCCN1C(=O)c2ccc(C(=O)Nc3ccc(S(=O)(=O)N(C)C)cc3)cc2C1=O 1
Cc1ccnc(NC(=O)c2ccco2)n1 1
Cc1ccc(C)c2[nH]c(=O)c(CCNC(=O)c3cccs3)cc12 1
Cc1ccc(NS(=O)(=O)c2ccc(C)c(NC(=O)COc3ccc4ccccc4c3)c2)c(C)c1 1
COC(=O)c1ccc(C(NC(=O)OCc2ccccc2)/C(C)=C/[C@@H](C)C(=O)NCc2ccc(OC)c(OC)c2)cc1 (stereo partly specified) 1.1
COc1ccc(CNc2c(CO)cnc3c2cnn3C)cc1 1
COc1ccc(C)cc1NC(=O)NCc1ccccn1 1
O=C(NCc1cccnc1)c1cccc(-c2cc3ccccc3oc2=O)c1 1.1
CC(=O)N1CCc2cc(Br)cc(S(=O)(=O)CCC(=O)Nc3c(C)n(C)n(-c4ccccc4)c3=O)c21 1
Cc1nnsc1C(=O)N/N=C/c1cccc(C(F)(F)F)c1 1
CCCCN(CC)C(=S)Nc1ccc2nc3n(c(=O)c2c1)CCCCC3 1
Cc1ccc(O)c(-c2cc(C(=O)Nc3c(C)n(C)n(-c4ccccc4)c3=O)[nH]n2)c1 1
Cc1nc2c(C(=O)NCc3cccs3)cnn2c(C)c1Cc1ccc(F)cc1 1
CCc1ccc(CN(C)Cc2nc(Cc3ccccc3)no2)nc1 1.1
CCN(CC)c1ccc2c(Nc3ccccc3)c(C=O)c(=O)oc2c1 1
Cc1cccc(NC(=O)/C=C/c2ccc3c(c2)OCO3)n1 1
Cc1ccc(S(=O)(=O)N2CCN(C(=O)c3cccs3)CC2)cc1 1
O=S(=O)(Nc1ncccn1)c1ccc(NS(=O)(=O)c2cccc(Cl)c2Cl)cc1 1
C/C(=N/NC(=O)CCc1ccccc1)c1ccco1 1
[O-][n+]1c2c(nn1-c1ccc(Cl)c(Cl)c1)-c1nonc1CC2 1
CC(C)(C)NCc1cc(Br)ccc1OC1CCCC1 1
COC(=O)CCSc1cc([N+](=O)[O-])cc2c1c(C1OCCS1)nn2-c1ccccc1 (stereo unspecified) 1
Cc1ccc(S(=O)(=O)NNC(=O)Nc2cccc3ccccc23)cc1 1
C/C=C(\C)C(=O)NCCN1C2=NC[C@H](Cc3ccc(O)cc3)N2C[C@@H]1Cc1ccc(OC)cc1 1.1
O=C(CS(=O)(=O)c1ccccc1)Nc1ccc(S(=O)(=O)Nc2ccccn2)cc1 1
Cc1ccc(CN2CCN(/N=C/c3cccnc3)CC2)c(C)c1 1
Cc1cccc(N2CCN(c3ccc(C(N)=O)cc3[N+](=O)[O-])CC2)c1C 1
CCOC(=O)C1(Cc2cccc(OC)c2)CCCN(S(=O)(=O)c2cccnc2)C1 (stereo unspecified) 1.1
COc1ccccc1C(=O)Nn1c(-c2cccs2)nc2ccccc2c1=O 1
COCC(C)NC(=O)COc1nncc2ccccc12 (stereo unspecified) 1.1
CC(Sc1nncn1C)C(=O)Nc1cc(C(F)(F)F)ccc1N1CCOCC1 (stereo unspecified) 1
CCN(CC)C(=O)C(=O)c1cn(CC(=O)NCc2ccc3c(c2)OCO3)c2ccccc12 1
Cc1cc(C)cc(OCC(=O)Nc2ccc(S(=O)(=O)Nc3ccccn3)cc2)c1 1
CC1CCCN(S(=O)(=O)c2ccc(N(C(=O)c3cnccn3)C(C(=O)NC3CCCCC3)c3cccs3)cc2)C1 (stereo unspecified) 0.9
COc1ccc(-c2nn(-c3ccccc3)cc2CN2CCCO2)c(F)c1 1.1
O=C(CSCC(=O)Nc1cccc([N+](=O)[O-])c1)Nc1ccccc1 1
C=CCN1C(=O)C(Cc2ccc(OCC)cc2)SC1=Nc1ccc(C(=O)O)cc1 (stereo unspecified) 1
COCCCNC(=O)Cn1c(=O)n(Cc2ccccc2Cl)c(=O)c2cc(OC)c(OC)cc21 1
CC1=CC2=NC(=O)CC(C)(C(=O)N(CC(=O)NC(C)(C)C)Cc3ccccc3)N2C=C1 (stereo unspecified) 1.1
C=CCc1ccc(OCC(O)CN2CCN(Cc3ccccc3)CC2)c(OC)c1 (stereo unspecified) 1
Cn1c2c(c(=O)n(C)c1=O)C(c1cccc([N+](=O)[O-])c1)Nc1ccccc1O2 (stereo unspecified) 1
CCC(C)NC(=O)Cn1nc(C(F)(F)F)c2c1CCC2 (stereo unspecified) 1.1
O=C(C1=C[C@H](c2coc3ccccc3c2=O)C[C@H](OCc2ccc(CO)cc2)O1)N1CCN(Cc2ccccc2)CC1 1
COc1ccccc1CN(C)C(=O)C1(c2ccc(Cl)cc2)CC1 1
Cc1cc(SCC(=O)NCCN2C(=O)CSC2=O)nc2ccccc12 1
O=C(CC(=O)N/N=C\c1cccc(Cl)c1Cl)NCc1ccccc1 1
COc1ccc(C(=O)C[n+]2ccc(C)cc2)cc1 1.1
CC(=O)N1C(C)c2ccccc2C(C)(C)CC12CCCCC2 (stereo unspecified) 1
COc1ccc(C(=O)Nc2c(Cl)cc(Cl)cc2C(=O)N2CCC(C)CC2)cc1 1
CCn1c(COc2ccccc2)nnc1SCC(=O)NCc1ccco1 1
N#CCOc1ccc(C2=NO[C@@H]3[C@@H]4C[C@@H]([C@H]5C(=O)N(c6ccc7c(c6)OCO7)C(=O)[C@@H]45)[C@H]23)cc1 1
COc1cc(OC)cc(-c2nnc(SCC(=O)Nc3ccc(C(=O)O)cc3)s2)c1 1
Cc1ccccc1-c1n[nH]c(=S)n1/N=C/c1ccc(-c2ccccc2Br)o1 0.9
CC1=C(C)CC(C(=O)NC(C)CCc2ccccc2)C(C(=O)O)C1 (stereo unspecified) 1
